# Where “and” joins values, the source holds several entries; their conditions need not be identical. Identical values can stand only once. Entries after “also recorded” stand apart in the source; their conditions may differ. Marks after values point to notes of the source that are not given here.
# What was measured:
# [1] = tested on: HDL-C, LDL-C, total cholesterol, triglycerides; assay: Lipid analyses; assay type: in vivo, human; settings: for HDL-C: Mean % change from baseline (90% CI) / HDL-C: Mean % change vs placebo (90 % CI) / LDL-C: Mean % change from baseline (90% CI) / LDL-C: Mean % change vs placebo (90 % CI) / Total cholesterol: Mean % change from baseline (90% CI) / Total cholesterol: Mean % change vs placebo (90 % CI) / Triglycerides: Mean % change from baseline (90% CI) / Triglycerides: Mean % change vs placebo (90 % CI): day 14
# In short: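 Placebo-controlled once-daily oral capsules (10–600 mg) with a low-fat meal for 14–15 days. Total cholesterol and triglycerides were measured by enzymatic methods. HDL-C was measured after dextran sulfate precipitation and centrifugation of LDL/VLDL. LDL-C was measured by a direct assay. Change from baseline was taken to Day 14 and to 2 weeks after the last dose. Emax models (Hill coefficient 1, baseline covariate) were used for HDL-C/LDL-C; linear models for total cholesterol and triglycerides.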
# healthy volunteers = settings: doses of up to 1200 mg for 10 days; cited from earlier work
# healthy subjects = assay: Safety and tolerability monitoring; assay type: in vivo, human
# In short: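 All enrolled subjects were monitored on placebo or once-daily 10–600 mg oral capsules for up to 15 days. Monitoring covered vital signs, serum and plasma electrolytes, plasma renin activity, aldosterone, plasma and salivary cortisol, and adverse events coded by MedDRA 11.0 preferred term.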
# [2] = Multiple-dose pharmacokinetics of evacetrapib in plasma; assay type: in vivo, human; settings: for CL/F: geometric mean (CV %)
# In short: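 Once-daily oral doses of 10–600 mg for 14–15 days. Sampling: six serial samples on Day 1; 11 through 336 h after the last dose; trough samples on Days 2, 3, 4, 7 and 10. Acidified K2EDTA plasma was extracted by anion-exchange SPE with an isotope-labelled internal standard. Analysis by C18 LC/MS/MS, positive ion, SRM m/z 639→314. Range 1–1000 ng/ml. Parameters by non-compartmental analysis; dose proportionality on Day 14 by power model.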
# dyslipidemic patients = settings: cited from earlier work
# [3] = molecular target: T1, cholesteryl ester transfer protein (CETP) activity (Homo sapiens, UniProt P11597); assay: Serum CETP activity by fluorometric assay in healthy subjects; assay type: in vivo; settings: for CETP activity: Mean % change from baseline (90% CI) / CETP activity: Mean % change vs placebo (90 % CI): trough (predose) day 14
# T1 sequence (P11597 18-493): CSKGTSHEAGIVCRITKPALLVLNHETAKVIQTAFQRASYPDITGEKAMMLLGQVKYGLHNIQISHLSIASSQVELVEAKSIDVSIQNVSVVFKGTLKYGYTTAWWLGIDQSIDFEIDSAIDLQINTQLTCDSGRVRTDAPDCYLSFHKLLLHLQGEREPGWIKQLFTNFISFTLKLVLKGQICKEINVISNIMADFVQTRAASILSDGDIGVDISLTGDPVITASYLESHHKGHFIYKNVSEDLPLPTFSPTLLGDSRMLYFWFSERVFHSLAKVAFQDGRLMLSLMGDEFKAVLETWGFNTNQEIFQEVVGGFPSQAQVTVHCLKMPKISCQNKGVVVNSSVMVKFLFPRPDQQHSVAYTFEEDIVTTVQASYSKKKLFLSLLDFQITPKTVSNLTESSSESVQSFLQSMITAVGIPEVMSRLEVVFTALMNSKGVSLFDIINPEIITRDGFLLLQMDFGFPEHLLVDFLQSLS
# In short: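 Serum was sampled at the pharmacokinetic time points, including pre-dose troughs, after once-daily oral dosing (10–600 mg) or placebo. CETP activity was measured by fluorometric assay and expressed as the maximum test-compound-inhibitable activity. Change from baseline was analysed with an Emax dose model (Hill coefficient 1, baseline covariate).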
# CETP mass = assay: Serum CETP mass by sandwich ELISA in healthy subjects; assay type: in vivo, human; settings: for CETP mass: Mean % change from baseline (90% CI) / CETP mass: Mean % change vs placebo (90 % CI): trough (predose) day 14
# In short: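 CETP mass was measured in serum by sandwich ELISA. Samples were taken at baseline and on Days 2, 7 and 14 of once-daily oral dosing (10–600 mg) or placebo.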
# [4] = Phase 2, nearly 400 dyslipidemic patients
structure (smiles),measurement,setting,value
Cc1cc(C)c2c(c1)[C@@H](N(Cc1cc(C(F)(F)F)cc(C(F)(F)F)c1)c1nnn(C)n1)CCCN2C[C@H]1CC[C@H](C(=O)O)CC1 [evacetrapib],HDL-C: Mean % change from baseline (90% CI),[1]; 10 mg/day,"11.69 (4.39, 18.99) %"
same,HDL-C: Mean % change vs placebo (90 % CI),[1]; 10 mg/day,"18.02 (9.76, 26.28) ^*** %"
same,LDL-C: Mean % change from baseline (90% CI),[1]; 10 mg/day,"−11.94 (−18.31, −5.57) %"
same,LDL-C: Mean % change vs placebo (90 % CI),[1]; 10 mg/day,"−13.59 (−21.83, −5.35) ^** %"
same,Total cholesterol: Mean % change from baseline (90% CI),[1]; 10 mg/day,"−4.92 (−15.93, 6.10) %"
same,Total cholesterol: Mean % change vs placebo (90 % CI),[1]; 10 mg/day,"−4.26 (−17.58, 9.06) %"
same,Triglycerides: Mean % change from baseline (90% CI),[1]; 10 mg/day,"−12.92 (−26.89, 1.06) %"
same,Triglycerides: Mean % change vs placebo (90 % CI),[1]; 10 mg/day,"5.51 (−11.39, 22.40) %"
same,HDL-C: Mean % change from baseline (90% CI),[1]; 100 mg/day,"59.28 (51.54, 67.02) %"
same,HDL-C: Mean % change vs placebo (90 % CI),[1]; 100 mg/day,"65.61 (53.34, 77.88) ^*** %"
same,LDL-C: Mean % change from baseline (90% CI),[1]; 100 mg/day,"−24.47 (−27.68, −21.26) %"
same,LDL-C: Mean % change vs placebo (90 % CI),[1]; 100 mg/day,"−26.13 (−32.39, −19.86) ^*** %"
same,Total cholesterol: Mean % change from baseline (90% CI),[1]; 100 mg/day,"6.83 (−4.18, 17.85) %"
same,Total cholesterol: Mean % change vs placebo (90 % CI),[1]; 100 mg/day,"7.49 (−5.83, 20.81) %"
same,Triglycerides: Mean % change from baseline (90% CI),[1]; 100 mg/day,"−3.75 (−17.73, 10.23) %"
same,Triglycerides: Mean % change vs placebo (90 % CI),[1]; 100 mg/day,"14.67 (−2.22, 31.57) %"
same,HDL-C: Mean % change from baseline (90% CI),[1]; 300 mg/day,"75.22 (68.87, 81.58) %"
same,HDL-C: Mean % change vs placebo (90 % CI),[1]; 300 mg/day,"81.56 (70.90, 92.22) ^*** %"
same,LDL-C: Mean % change from baseline (90% CI),[1]; 300 mg/day,"−26.39 (−29.92, −22.85) %"
same,LDL-C: Mean % change vs placebo (90 % CI),[1]; 300 mg/day,"−28.04 (−34.18, −21.90) ^*** %"
same,Total cholesterol: Mean % change from baseline (90% CI),[1]; 300 mg/day,"15.60 (3.53, 27.67) %"
same,Total cholesterol: Mean % change vs placebo (90 % CI),[1]; 300 mg/day,"16.25 (2.05, 30.46) %"
same,Triglycerides: Mean % change from baseline (90% CI),[1]; 300 mg/day,"−2.10 (−17.41, 13.21) %"
same,Triglycerides: Mean % change vs placebo (90 % CI),[1]; 300 mg/day,"16.32 (−1.69, 34.34) %"
same,decrease in LDL-C,"[1]; 600 mg, Day 14, relative to placebo",29%
same,HDL-C: Mean % change from baseline (90% CI),[1]; 600 mg/day,"80.50 (73.05, 87.95) %"
same,HDL-C: Mean % change vs placebo (90 % CI),[1]; 600 mg/day,"87% and 86.83 (75.96, 97.71) ^*** %"
same,LDL-C: Mean % change from baseline (90% CI),[1]; 600 mg/day,"−26.91 (−30.71, −23.11) %"
same,LDL-C: Mean % change vs placebo (90 % CI),[1]; 600 mg/day,"−28.56 (−34.76, −22.37) ^*** %"
same,Total cholesterol: Mean % change from baseline (90% CI),[1]; 600 mg/day,"15.48 (7.85, 23.11) %"
same,Total cholesterol: Mean % change vs placebo (90 % CI),[1]; 600 mg/day,"16.13 (5.44, 26.82) ^* %"
same,Triglycerides: Mean % change from baseline (90% CI),[1]; 600 mg/day,"−22.08 (−31.76, −12.40) %"
same,Triglycerides: Mean % change vs placebo (90 % CI),[1]; 600 mg/day,"−3.66 (−17.22, 9.91) %"
same,changes in triglycerides,"[1]; 10–600 mg, Day 14",no statistically significant changes
same,HDL-C change (SD) from baseline to 2 weeks after the last dose,[1]; 600-mg dose group,7.3%
same,LDL-C change (SD) from baseline to 2 weeks after the last dose,[1]; 600-mg dose group,−2.6%
same,HDL-C and LDL-C after 2-week washout,[1]; all dose groups,returned to levels at or near baseline
same,QT interval prolongation,healthy volunteers,no evidence of QT interval prolongation
same,tolerability,healthy volunteers,well tolerated
same,severity of adverse events,healthy subjects; 10–600 mg,mild to moderate
same,tolerability,healthy subjects; 10–600 mg for up to 15 days,generally well tolerated
same,"changes in routine serum chemistries (liver transaminases, complete blood counts, urinalysis)",healthy subjects; in vivo,No clinically relevant changes
same,effect on aldosterone,healthy subjects; multiple daily doses,no effect
same,subjects reporting rash-related AEs (discontinued the study),"healthy subjects; two at 300 mg, two at 600 mg",Four
same,CL/F,"[2]; 10 mg once daily, steady state",17.5 (21) l/h
same,CL/F,"[2]; 100 mg once daily, steady state",21.7 (30) l/h
same,CL/F,"[2]; 300 mg once daily, steady state",39.6 (44) l/h
same,CL/F,"[2]; 600 mg once daily, steady state, n = 24",43.6 ^e (34) l/h
same,levels of evacetrapib 3 weeks after last dose,"[2]; 600 mg/day for 14 days, crossover cohort, 3-week washout",undetectable levels; also recorded: complete washout
same,dose proportionality of plasma exposure,[2]; 10–600 mg,less than dose-proportional
same,"mean apparent oral clearance at steady state, range across doses",[2]; 10–600 mg,17.5 to 43.6 L/h
same,"AUCt,ss for 600 mg relative to 100 mg",[2]; after 14 daily doses,approximately threefold
same,accumulation ratio during multiple dosing,"[2]; based on trough concentrations, between Days 1 and 14",2–2.5
same,levels of evacetrapib after 2-week (336 h) washout,[2]; each dose group,returned to levels at or near baseline; also recorded: decreased to near the lower limit of detection
same,half-life,"[2]; human, plasma, oral",24 to 44 h
same,Tmax,"[2]; human, plasma, oral, 10 mg, tmax, 10 mg once daily, steady state, median (range)",4.02 h
same,time to steady state,[2]; once-daily dosing,approximately 10 days
same,tolerability,"dyslipidemic patients; 12 weeks, daily doses up to 500 mg monotherapy or 100 mg with a statin",well tolerated
same,decrease in LDL-C,dyslipidemic patients; [4],up to 36%
same,increase in HDL-C levels,dyslipidemic patients; [4],up to 129%
same,effects on blood pressure or mineralocorticoid activity,dyslipidemic patients; Phase 2,without having effects
same,CETP activity: Mean % change from baseline (90% CI),[3]; 10 mg/day,"−14.60 (−22.33, −6.87) %"
same,CETP activity: Mean % change vs placebo (90 % CI),[3]; 10 mg/day,"−16.08 (−23.23, −8.94) ^*** %"
same,trough inhibition of CETP activity,[3]; 100 mg,65%
same,CETP activity: Mean % change from baseline (90% CI),[3]; 100 mg/day,"−64.54 (−73.08, −56.00) %"
same,CETP activity: Mean % change vs placebo (90 % CI),[3]; 100 mg/day,"−66.02 (−78.93, −53.11) ^*** %"
same,trough inhibition of CETP activity,[3]; 300 mg,84%
same,CETP activity: Mean % change from baseline (90% CI),[3]; 300 mg/day,"−84.26 (−91.34, −77.18) %"
same,CETP activity: Mean % change vs placebo (90 % CI),[3]; 300 mg/day,"−85.74 (−97.43, −74.05) ^*** %"
same,trough inhibition of CETP activity,[3]; 600 mg,91% and 91.2%
same,inhibition of CETP activity compared with placebo,"[3]; 600 mg, after multiple doses",93%
same,CETP activity: Mean % change from baseline (90% CI),[3]; 600 mg/day,"−91.18 (−99.71, −82.66) %"
same,CETP activity: Mean % change vs placebo (90 % CI),[3]; 600 mg/day,"−92.66 (−104.92, −80.41) ^*** %"
same,CETP activity after 2-week (336 h) washout,[3]; each dose group,returned to levels at or near baseline; also recorded: returned to baseline levels
same,CETP mass: Mean % change from baseline (90% CI),CETP mass; 10 mg/day,"20.18 (9.92, 30.45) %"
same,CETP mass: Mean % change vs placebo (90 % CI),CETP mass; 10 mg/day,"20.58 (11.28, 29.88) ^*** %"
same,CETP mass: Mean % change from baseline (90% CI),CETP mass; 100 mg/day,"95.77 (82.14, 109.41) %"
same,CETP mass: Mean % change vs placebo (90 % CI),CETP mass; 100 mg/day,"96.17 (76.37, 115.97) ^*** %"
same,CETP mass: Mean % change from baseline (90% CI),CETP mass; 300 mg/day,"131.72 (122.10, 141.34) %"
same,CETP mass: Mean % change vs placebo (90 % CI),CETP mass; 300 mg/day,"132.12 (115.85, 148.38) ^*** %"
same,CETP mass: Mean % change from baseline (90% CI),CETP mass; 600 mg/day,"145.34 (133.29, 157.39) %"
same,CETP mass: Mean % change vs placebo (90 % CI),CETP mass; 600 mg/day,"145.73 (128.99, 162.48) ^*** %"
same,CETP mass approximately 2 weeks after the last dose,"CETP mass; human, in vivo",returned to levels at or near baseline; also recorded: returned to baseline

# Reference: PMC4284021 (The Journal of Pharmacy and Pharmacology, 2014)
